Experimental data: publication PMC7199890 (European journal of medicinal chemistry, 2019)

Assays:
Assay in all cases: Radioligand binding
[1] = target: T1, hA1AR (Homo sapiens, UniProt P30542); conditions: read-out: hA1 % of inhibition
T1 sequence (P30542 1-326): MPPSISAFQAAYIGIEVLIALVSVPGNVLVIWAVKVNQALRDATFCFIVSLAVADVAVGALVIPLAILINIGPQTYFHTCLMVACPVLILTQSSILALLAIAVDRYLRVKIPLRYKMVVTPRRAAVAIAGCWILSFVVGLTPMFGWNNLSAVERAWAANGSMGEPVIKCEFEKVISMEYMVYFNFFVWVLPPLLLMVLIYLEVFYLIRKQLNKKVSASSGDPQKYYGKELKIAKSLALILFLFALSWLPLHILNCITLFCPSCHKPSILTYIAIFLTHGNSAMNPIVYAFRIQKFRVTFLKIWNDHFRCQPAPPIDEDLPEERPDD
Procedure, shortened: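 Membranes came from CHO cells expressing recombinant hA1AR, labelled with [3H]R-PIA. ADA (3 units/mL) was present during membrane preparation, a 30 min 30 °C preincubation and radioligand incubation. Test compound was dissolved in DMSO and diluted in buffer, DMSO ≤2% final. Incubations ended by GF/B filtration and three buffer rinses. The read-out is % inhibition of specific binding at a single concentration.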

[2] = target: hA2AAR (Homo sapiens, UniProt P29274); conditions: for hA1/hA2A: selectivity ratio of Ki values
Sequence of hA2AAR (P29274 whole entry): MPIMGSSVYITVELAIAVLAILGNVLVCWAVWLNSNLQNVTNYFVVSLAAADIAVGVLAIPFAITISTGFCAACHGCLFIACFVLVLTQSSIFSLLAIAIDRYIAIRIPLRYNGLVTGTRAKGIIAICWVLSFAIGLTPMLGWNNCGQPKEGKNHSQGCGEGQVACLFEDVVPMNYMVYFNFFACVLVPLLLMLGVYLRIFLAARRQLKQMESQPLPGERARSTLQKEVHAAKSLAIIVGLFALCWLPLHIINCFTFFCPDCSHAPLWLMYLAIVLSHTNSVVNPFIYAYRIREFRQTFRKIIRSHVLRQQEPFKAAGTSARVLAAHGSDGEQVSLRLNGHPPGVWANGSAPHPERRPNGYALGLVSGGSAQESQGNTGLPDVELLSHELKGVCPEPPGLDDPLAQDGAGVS

[3] = target: T2, hA3AR (Homo sapiens, UniProt P0DMS8); conditions: for hA1/hA3 / hA2A/hA3: selectivity ratio of Ki values
T2 sequence (P0DMS8 1-318): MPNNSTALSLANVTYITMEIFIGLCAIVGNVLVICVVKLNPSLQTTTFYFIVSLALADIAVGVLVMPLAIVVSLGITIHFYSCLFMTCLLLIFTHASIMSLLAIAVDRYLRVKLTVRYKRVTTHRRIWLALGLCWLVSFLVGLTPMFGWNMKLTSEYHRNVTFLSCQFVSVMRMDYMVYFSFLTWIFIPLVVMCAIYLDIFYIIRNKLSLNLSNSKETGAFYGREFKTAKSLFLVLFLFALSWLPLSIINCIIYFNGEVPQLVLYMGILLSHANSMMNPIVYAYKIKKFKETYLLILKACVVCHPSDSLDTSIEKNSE
Procedure, shortened: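 Displacement of [125I]AB-MECA binding on membranes from CHO cells expressing recombinant hA3AR. […] ADA (3 units/mL) was present during membrane preparation, a 30 min 30 °C preincubation and radioligand incubation. DMSO was ≤2% final. At least six competitor concentrations spanning 3 log units were used. Incubations ended by GF/B filtration and three rinses.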

Row | SMILES | inhibition at 10 µM [1] [%] | hA1/hA2A [2] | hA1/hA3 [3] | hA2A/hA3 [3] | Ki [2] [nM] | Ki [3] [nM]
1 | Cn1cc2c(nc(NC(=O)Nc3ccc(CC(=O)NCCCCCNC(=S)Nc4ccc(-c5c6ccc(=O)cc-6oc6cc(O)ccc56)c(C(=O)O)c4)cc3)n3nc(-c4ccco4)nc23)n1 [Compound 16, 5-(3-(5-(2-(4-(3-(2-(furan-2-yl)-8-methyl-8H-pyrazolo[4,3-e][1,2,4]triazolo[1,5-c]pyrimidin-5-yl)ureido)phenyl)acetamido)pentyl)thioureido)-2-(6-hydroxy-3-oxo-3H-xanthen-9-yl)benzoate] | 21 | >94 | >103 | 1.1 |  | 
2 | Cn1cc2c(nc(NC(=O)Nc3ccc(CC(=O)NCCOCCOCCNC(=S)Nc4ccc(-c5c6ccc(=O)cc-6oc6cc(O)ccc56)c(C(=O)O)c4)cc3)n3nc(-c4ccco4)nc23)n1 [Compound 17, 5-(3-(2-(2-(2-(2-(4-(3-(2-(furan-2-yl)-8-methyl-8H-pyrazolo[4,3-e][1,2,4]triazolo[1,5-c]pyrimidin-5-yl)ureido)phenyl)acetamido)ethoxy)ethoxy)ethyl)thioureido)-2-(6-hydroxy-3-oxo-3H-xanthen-9-yl)benzoate] | 29 | >94 | >73 | 0.69 | 95.7 | 137
3 | Cn1cc2c(nc(NC(=O)Nc3ccc(CC(=O)NCCCOCCOCCOCCCNC(=S)Nc4ccc(-c5c6ccc(=O)cc-6oc6cc(O)ccc56)c(C(=O)O)c4)cc3)n3nc(-c4ccco4)nc23)n1 [Compound 18, 5-(3-(1-(4-(3-(2-(furan-2-yl)-8-methyl-8H-pyrazolo[4,3-e] [1,2,4]triazolo[1,5-c]pyrimidin-5-yl)ureido)phenyl)-2-oxo-7,10,13-trioxa-3-azahexadecan-16-yl)thioureido)-2-(6-hydroxy-3-oxo-3H-xanthen-9-yl)benzoate] | 32 | >109 | >48 | 0.44 | 91.5 | 207
